Assay results: ChEMBL document CHEMBL2384950, “2-(3-Fluoro-4-methylsulfonylaminophenyl)propanamides as potent TRPV1 antagonists: structure activity relationships of the 2-oxy pyridine C-region” (Eur J Med Chem, 2013)

Tests used:
[1] = molecular target: T1, Transient receptor potential cation channel subfamily V member 1 (Homo sapiens, UniProt Q8NER1); experiment: Antagonist activity at human TRPV1 expressed in CHOK1 cells assessed as inhibition of pH 6 to 6.3-induced activity by FLIPR assay; format: cell-based, CHO-K1
T1 sequence (Q8NER1 whole entry): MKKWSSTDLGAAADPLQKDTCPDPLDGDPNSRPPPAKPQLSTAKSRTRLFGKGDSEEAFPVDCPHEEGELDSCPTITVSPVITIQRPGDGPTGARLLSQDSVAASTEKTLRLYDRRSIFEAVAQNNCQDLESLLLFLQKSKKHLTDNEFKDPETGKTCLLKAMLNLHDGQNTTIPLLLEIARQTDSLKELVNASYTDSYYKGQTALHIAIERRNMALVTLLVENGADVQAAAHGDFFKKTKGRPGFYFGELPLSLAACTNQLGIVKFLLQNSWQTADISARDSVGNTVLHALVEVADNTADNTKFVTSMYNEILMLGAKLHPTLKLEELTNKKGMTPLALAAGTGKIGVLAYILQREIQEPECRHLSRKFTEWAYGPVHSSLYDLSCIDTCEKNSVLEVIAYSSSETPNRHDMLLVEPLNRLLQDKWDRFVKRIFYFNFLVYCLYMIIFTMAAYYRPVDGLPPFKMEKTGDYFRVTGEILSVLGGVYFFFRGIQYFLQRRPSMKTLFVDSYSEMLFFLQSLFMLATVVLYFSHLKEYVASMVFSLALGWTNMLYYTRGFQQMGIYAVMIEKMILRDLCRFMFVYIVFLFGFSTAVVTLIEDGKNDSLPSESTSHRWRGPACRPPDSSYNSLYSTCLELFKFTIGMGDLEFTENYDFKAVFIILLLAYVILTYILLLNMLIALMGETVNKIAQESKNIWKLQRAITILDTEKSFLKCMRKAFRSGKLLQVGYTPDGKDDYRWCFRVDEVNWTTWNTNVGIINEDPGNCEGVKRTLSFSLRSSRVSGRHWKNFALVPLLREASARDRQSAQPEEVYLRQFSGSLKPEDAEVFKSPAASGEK

[2] = molecular target: T1, Transient receptor potential cation channel subfamily V member 1; experiment: Antagonist activity at human TRPV1 expressed in CHOK1 cells assessed as inhibition of capsaicin-induced activity by FLIPR assay; format: cell-based, CHO-K1
[3] = molecular target: T1, Transient receptor potential cation channel subfamily V member 1; experiment: Antagonist activity at human TRPV1 expressed in CHOK1 cells assessed as inhibition of N-arachidonoyldopamine-induced activity after 5 mins by FLIPR assay; format: cell-based, CHO-K1
[4] = molecular target: T1, Transient receptor potential cation channel subfamily V member 1; experiment: Antagonist activity at human TRPV1 expressed in CHOK1 cells assessed as inhibition of heat 45 degC-induced activity after 5 mins by FLIPR assay; format: cell-based, CHO-K1
Mus musculus [5] = experiment: Analgesic activity in NMRI mouse assessed as inhibition of formalin-induced nociceptive response at 0.3 mg/kg, po mesaured for 21 to 24 mins relative to control; format: functional
Outline: (§1)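 Oral dosing in mice, randomized dose and vehicle groups, 10 animals per group, vehicle control each study. 20 μl 1% formalin in 0.9% NaCl injected subcutaneously into dorsal right hind paw. Time spent licking and biting the injected paw counted 21–24 min post-formalin. Reported as % inhibition (mean ± SEM) versus vehicle; Kruskal–Wallis test.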

Mus musculus [6] = experiment: Analgesic activity in NMRI mouse assessed as inhibition of formalin-induced nociceptive response at 0.1 mg/kg, po mesaured for 21 to 24 mins relative to control; format: functional; outline: as §1

SMILES	IC50 [1]	Ki [2]	other results
CC(C(=O)NCc1ccc(C(C)(C)C)cc1)c1ccc(NS(C)(=O)=O)c(F)c1 (stereo not given)	1990 nM	44.5 nM	–
CC1CCN(c2nc(C(F)(F)F)ccc2CNC(=O)C(C)c2ccc(NS(C)(=O)=O)c(F)c2)CC1 (stereo not given)	–	–	Ki [3]: 0.23 nM; IC50 [4]: 4.5 nM
CC(C(=O)NCc1ccc(C(F)(F)F)nc1OCCC1CCCCN1C(=O)OC(C)(C)C)c1ccc(NS(C)(=O)=O)c(F)c1 (stereo not given)	16.6 nM	0.3 nM	–
CC(C(=O)NCc1ccc(C(F)(F)F)nc1OCc1ccccc1)c1ccc(NS(C)(=O)=O)c(F)c1 (stereo not given)	–	–	inhibition in vivo at 0.3 mg/kg (Mus musculus [5]): 54.1%; inhibition in vivo at 0.1 mg/kg (Mus musculus [6]): 41.8%; Ki [3]: 0.001 nM; IC50 [4]: 52.3 nM
CC(C(=O)NCc1ccc(C(F)(F)F)nc1OCCc1ccccc1)c1ccc(NS(C)(=O)=O)c(F)c1 (stereo not given)	27.6 nM	0.5 nM	–
COc1ccc(COc2nc(C(F)(F)F)ccc2CNC(=O)C(C)c2ccc(NS(C)(=O)=O)c(F)c2)cc1 (stereo not given)	653 nM	2.6 nM	–
CC(C(=O)NCc1ccc(C(F)(F)F)nc1OCc1cccc(F)c1)c1ccc(NS(C)(=O)=O)c(F)c1 (stereo not given)	69 nM	0.8 nM	–
CC(C(=O)NCc1ccc(C(F)(F)F)nc1OCc1cccc(Cl)c1)c1ccc(NS(C)(=O)=O)c(F)c1 (stereo not given)	95 nM	4.9 nM	–
CC(C(=O)NCc1ccc(C(F)(F)F)nc1OCc1cc(F)cc(F)c1)c1ccc(NS(C)(=O)=O)c(F)c1 (stereo not given)	93 nM	1 nM	–
CC(C(=O)NCc1ccc(C(F)(F)F)nc1OCc1cc(Cl)cc(Cl)c1)c1ccc(NS(C)(=O)=O)c(F)c1 (stereo not given)	114 nM	2.6 nM	–
CC1CC(C)CC(Oc2nc(C(F)(F)F)ccc2CNC(=O)C(C)c2ccc(NS(C)(=O)=O)c(F)c2)C1 (stereo not given)	174 nM	–	–
CC(C(=O)NCc1ccc(C(F)(F)F)nc1OC1CCNCC1)c1ccc(NS(C)(=O)=O)c(F)c1 (stereo not given)	> 10000 nM	–	–
CC(C(=O)NCc1ccc(C(F)(F)F)nc1OC[C@@H]1C[C@H]1C)c1ccc(NS(C)(=O)=O)c(F)c1 (stereo not given in full)	5.1 nM	0.3 nM	–
CC(C(=O)NCc1ccc(C(F)(F)F)nc1OCC1CCNCC1)c1ccc(NS(C)(=O)=O)c(F)c1 (stereo not given)	> 10000 nM	–	–
COCCOc1nc(C(F)(F)F)ccc1CNC(=O)C(C)c1ccc(NS(C)(=O)=O)c(F)c1 (stereo not given)	–	49 nM	–
CCOCCOc1nc(C(F)(F)F)ccc1CNC(=O)C(C)c1ccc(NS(C)(=O)=O)c(F)c1 (stereo not given)	–	50 nM	–
CC(C)COc1nc(C(F)(F)F)ccc1CNC(=O)C(C)c1ccc(NS(C)(=O)=O)c(F)c1 (stereo not given)	–	–	inhibition in vivo at 0.3 mg/kg (Mus musculus [5]): 60.8%; inhibition in vivo at 0.1 mg/kg (Mus musculus [6]): 63.4%; Ki [3]: 0.29 nM; IC50 [4]: 67.5 nM
CCC(CC)Oc1nc(C(F)(F)F)ccc1CNC(=O)C(C)c1ccc(NS(C)(=O)=O)c(F)c1 (stereo not given)	> 10000 nM	–	–
CCCCC(CCC)Oc1nc(C(F)(F)F)ccc1CNC(=O)C(C)c1ccc(NS(C)(=O)=O)c(F)c1 (stereo not given)	–	0.5 nM	–
